NadD block = inhibitors of Staphylococcus aureus NadD. purified NadD enzyme, colorimetric absorbance read-out. inhibition, % at 20 µM. 360,000 tested, 0.78% active; in the data active means inhibition above about 26%
UCH37 inh = human UCH37 deubiquitinating enzyme inhibition; inhibition, % (no concentration beside the values); Q9Y5K5; 330,000 tested, 0.33% active; purified proteasome/UCH37, Ub-AMC cleavage fluorescence;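 active means mean inhibition over replicate wells above about 20%, limit read from the data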;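 further: 0% = compound-free wells with enzyme and 100% = wells lacking proteasome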
Target sequence (Q9Y5K5 whole entry, looked up): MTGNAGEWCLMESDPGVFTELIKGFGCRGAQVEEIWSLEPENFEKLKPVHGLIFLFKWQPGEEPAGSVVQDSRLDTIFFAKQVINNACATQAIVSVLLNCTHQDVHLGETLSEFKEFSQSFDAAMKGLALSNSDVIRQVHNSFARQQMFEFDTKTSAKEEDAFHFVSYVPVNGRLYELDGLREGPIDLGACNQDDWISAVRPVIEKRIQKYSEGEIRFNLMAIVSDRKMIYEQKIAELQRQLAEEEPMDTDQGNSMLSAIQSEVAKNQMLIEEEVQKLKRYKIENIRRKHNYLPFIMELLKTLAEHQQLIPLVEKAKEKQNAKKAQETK
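Schedule: 30 min plus 25 min, room temperature / Material: human UCH37 within purified proteasomes / Technique: AMC fluorescence intensity at 355/460 nm / Buffer or medium: pH 7.4 Tris-HCl (50 mM) with ovalbumin, ATP-MgCl2, DTT / Controls: wells without proteasome as full block, compound-free enzyme plus substrate as uninhibited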
SENP1 inh = SENP1 (human) catalytic domain inhibition; Q9P0U3; 360,000 tested, 0.21% active; recombinant SENP1 catalytic domain, CyPet-SUMO1-YPet FRET cleavage; inhibition, % at 10 µM;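 active means inhibition at least 30% at 10 µM, raw YFP signal under a set limit, fluorescence ratio 0.5 to 1.5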;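 further: 0% = enzyme with DMSO and 100% = no enzyme wells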
Target sequence (Q9P0U3 419-644 limits assumed): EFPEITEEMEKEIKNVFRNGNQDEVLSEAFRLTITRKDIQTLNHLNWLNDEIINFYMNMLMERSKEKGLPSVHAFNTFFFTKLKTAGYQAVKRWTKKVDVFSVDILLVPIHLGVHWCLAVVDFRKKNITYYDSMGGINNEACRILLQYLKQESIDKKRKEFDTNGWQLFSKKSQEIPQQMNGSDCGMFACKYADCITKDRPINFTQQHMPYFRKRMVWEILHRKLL
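material = recombinant human SENP1 catalytic domain, His6-tagged | quantity = 20 pM enzyme | reagent = 25 nM SUMO1 FRET substrate | compound dosing = 10 µM single point, 0.5% DMSO | timing = 50 min enzyme reaction, room temperature, light-protected | detection = FRET, CFP and YFP emission | control set = no-enzyme low, enzyme-DMSO high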
ATG4B inh = ATG4B (human) cysteine protease inhibition. Q9Y4P1. ATG4B cleavage of LC3-PLA2, NBD-HPC fluorescence, 1 h. inhibition, % at 8.33 µM. 340,000 tested, 0.51% active. AID 504462; in the data active means inhibition above about 40%
NR3A LBD binder = modulates the human NR3A ligand-binding domain. 340,000 tested, 2.5% active. Tm shift relative to glycine control, % at 25 µM. NR3A LBD differential scanning fluorimetry, Tm shift; 0% = protein alone, 100% = glycine-bound protein;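 active means melting temperature shift of at least 10% of the positive control shift, at one fixed dose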
* hit, by the source's call; . = no result shown; ! = a repeat was not active. Hits are enriched below; roughly 3.6% of the tested compounds scored in any of these assays.

SMILES | NadD block | UCH37 inh | SENP1 inh | ATG4B inh | NR3A LBD binder
COc1cccc(NC(=O)C(C)(C)C)c1 | -5.2 | 1.7 | 2.0 | 2.7 | -0.3
CN(C)S(=O)(=O)c1cccc(NC(=S)NNC(=O)c2cc3ccccc3cc2O)c1 | 12.4 | . | -9.9 | 22.1 | 21.9*
O=C(Nc1ccc(Cl)cc1)C1C2CCC3C(CCC21)C3(Cl)Cl (stereo not drawn) | -8.3 | -0.7 | 2.8 | -3.9 | 4.8
O=C(NN=Cc1ccc(OC(=O)c2ccccc2Cl)cc1)c1ccccn1 | . | -10.0 | . | . | .
CCC(=NCCc1c(C)[nH]c2ccccc12)C1=C(O)CC(c2ccccc2)CC1=O (stereo not drawn) | 9.1 | 2.8 | 1.6 | 18.2 | 16.4*
COc1ccc(C=NNc2nc(Nc3ccccc3)nc(N3CCCCC3)n2)cc1OC | . | 7.2 | . | . | .
COc1cc(C=NNC(=O)Cc2csc(N3CCOCC3)n2)cc(OC)c1O | . | -27.1 | . | . | .
O=C(O)C(CC(=O)c1ccc(Cl)cc1)=NNc1ccc([N+](=O)[O-])cc1[N+](=O)[O-] | . | 16.7 | . | . | .
Cc1ccc(-n2[nH]c(C)c(C=Nc3ccccn3)c2=O)cc1 | . | 6.9 | . | . | .
Cc1ccc(NC(=O)Cn2nnc(C(=O)NCc3ccc(Cl)cc3)c2N)cc1F | 12.4 | -1.4 | -0.6 | 5.3 | 13.4*
C=CCOc1ccccc1C=NNC(=O)Cc1ccc(C)cc1 | . | -5.0 | . | . | .
Cc1c(C=NNC(=O)c2ccccc2O)c2ccccn2c1C(=O)c1ccc(F)cc1 | . | 1.0 | . | . | .
CC(=NNC(=O)CNc1ccc(C)cc1)c1ccc(Cl)cc1 | . | 1.1 | . | . | .
CC1=C(C(=O)Nc2cccc(C(=O)NCc3ccc(F)cc3)c2)SCCO1 | -2.5 | 2.4 | -0.1 | 8.2 | 0.1
Nc1nonc1-n1nnc(C(=O)NN=Cc2cccc(F)c2)c1CN1CCCC1 | . | 0.5 | . | . | .
O=C(Nc1ccc(Br)cc1)c1ccc(N2C(=O)C3CC=C(Cl)CC3C2=O)cc1 (stereo not drawn) | -0.7 | -1.8 | -6.1 | 3.5 | 26.5*
CCc1nn2c(N)c(/C=C3\C=Nc4ccccc43)c(=O)nc2s1 | 2.8 | 3.0 | -136.9 | 2.2 | 0.5
O=[N+]([O-])c1ccccc1N=Nc1c(O)[nH]c2ccc(F)cc12 | 9.5 | . | 1.8 | -0.2 | -1.0
CN(C)c1ccc(S(=O)(=O)NCC(=O)OCC(=O)Nc2cc(Cl)cc(Cl)c2)cc1[N+](=O)[O-] | -7.9 | 3.1 | 1.6 | -18.3 | 17.8*
O=C(N/N=C/c1cccc2ccccc12)c1cc2ccccc2o1 | 1.2 | . | 1.1 | -11.9 | 17.8*
CCCC(=NNC(=O)CCC(=O)NCc1ccccc1)c1ccccc1 | . | 3.9 | . | . | .
CC1=CN(S(=O)(=O)c2ccc(C)cc2)C[C@@H]2c3ccccc3N(S(=O)(=O)c3ccc(C)cc3)[C@H]12 | 2.0 | 1.7 | 0.5 | -7.0 | 16.8*
CCNC(=S)NN=C(C)c1cccc(OC)c1 | . | 2.7 | . | . | .
O=C(NN=Cc1ccc(OCC(=O)N2CCCC2)cc1)C(=O)NC1CC1 | . | 4.9 | . | . | .
CC(CCc1ccc2c(c1)OCO2)=N/N=C1/NC(=O)CC(C(=O)Nc2ccccc2F)S1 (stereo not drawn) | . | 3.5 | . | . | .
SMILES | NadD block | UCH37 inh | SENP1 inh | ATG4B inh | NR3A LBD binder
COc1cc([N+](=O)[O-])ccc1-c1ccc(C=NNC(N)=O)o1 | . | 7.9 | . | . | .
CC(Sc1nnc(NCc2ccccc2)s1)C(=O)Nc1ccc2c(c1)C(=O)c1ccccc1C2=O (stereo not drawn) | 38.4* | 6.6 | -6.8 | 22.1 | -4.5
CCN(CC(=O)Nc1ccc(NC(C)=O)cc1)C(=O)/C=C/c1cn(-c2ccccc2)nc1-c1ccc(F)cc1 | -4.7 | -12.2 | -0.7 | -7.2 | 13.7*
Nc1ccc(NC(=S)Nc2ccccc2)cc1 | -1.0 | 3.6 | 4.9 | -10.0 | 25.1*
CC(=O)c1c(N2CCN(C)CC2)nc(=S)n(Cc2ccccc2)c1C | -3.4 | 2.2 | -17.6 | 4.8 | 10.2*
COc1ccc(Cl)cc1Nc1ncnc2sc(C)c(S(=O)(=O)N3CCC(C)CC3)c12 | 10.5 | -95.7 | 3.1 | -0.1 | 10.4*
COc1ccc(N2C(=O)[C@H]3[C@@H](C2=O)C2c4ccccc4C=NN2[C@H]3C(=O)C(C)(C)C)cc1 (stereo partly drawn) | -1.4 | 1.8 | 2.8 | -3.2 | -0.1
COc1cccc(C=Nn2c(-c3cc(C)[nH]n3)n[nH]c2=S)c1OC | . | 1.9 | . | . | .
Cc1cccc(NC(=S)NCC23C=CC(O2)C2C(=O)N(c4ccc(Cl)cc4)C(=O)C23)c1 (stereo not drawn) | 5.7 | 0.4 | -0.6 | 4.9 | 11.8*
COc1ccc(C=NNC(=O)c2ccccc2Br)cc1COc1ccc(F)cc1 | . | 0.5 | . | . | .
O=C(Nc1nc(-c2ccc(F)cc2)cs1)c1ccc(N2C(=O)CCC2=O)cc1 | 9.0 | 4.7 | 3.4 | 2.8 | 24.9*
CSc1cccc(NC(=O)/C=C/c2ccc(Cl)cc2)c1 | -0.3 | 0.3 | 0.7 | 0.8 | 17.4*
O=S(=O)(Nc1ccc(O)c(Sc2nc3ccccc3s2)c1)c1cccc2ccccc12 | 16.8 | 1.5 | -0.1 | 1.7 | 15.2*
O=C(NN=Cc1cccnc1)/C(=C\c1cccs1)NC(=O)c1ccccc1 | . | 15.2 | . | . | .
COc1cccc(NC(=O)Nc2nc(SC)ns2)c1 | -4.0 | 5.4 | 1.4 | 8.6 | 11.9*
Cn1cccc1C=Nn1c(-c2ccco2)n[nH]c1=S | . | 4.9 | . | . | .
CC(=NOC(=O)c1ccc(C)cc1)c1ccc(N2C(=O)C3CCCCC3C2=O)cc1 (stereo not drawn) | . | 0.3 | . | . | .
c1ccc(-n2nnc(-c3nccs3)n2)cc1 | -4.7 | 1.5 | -19.4 | 0.8 | 2.8
O=C(NN=Cc1ccccn1)c1ccccc1 | . | 2.8 | . | . | .
COc1ccc(N/N=C(\C#N)C(=N)SCc2ccccc2)cc1 | -1.1 | . | -1.4 | -2.3 | 29.0*
CC(C)NC(=O)N(C)C[C@H]1Oc2c(NC(=O)Nc3ccc(C(F)(F)F)cc3)cccc2C(=O)N([C@H](C)CO)C[C@@H]1C | -4.5 | -2.9 | 0.5 | -16.1 | 0.6
COc1ccccc1OCC(O)COC(N)=O (stereo not drawn) | -2.2 | 2.9 | -0.8 | -3.7 | 12.9*
O=C(O)c1ccc(NN=C2CCCc3ccccc32)cc1 | . | 22.2* | . | . | .
Cc1ccc2cc(/C=N/NC(=O)c3ccccc3O)c(Cl)nc2c1 | 19.7 | . | -0.9 | -0.3 | 18.9*
N#CC1=C(SCC(N)=O)NC2=C(C(=O)c3ccccc32)C1c1ccc(Cl)cc1 (stereo not drawn) | 10.4 | 8.8 | -48.4 | 0.8 | 18.0*
CCCCn1ccnc1C(=O)c1cccc(S(=O)(=O)N2CC(C)CC(C)C2)c1 (stereo not drawn) | -2.1 | 2.5 | 0.2 | 0.9 | 15.7*
CN(C)CCCNCCCNC(=O)c1ccco1 | 6.4 | 1.4 | 3.3 | 1.5 | 11.2*!
CC[C@@]1(O)C(=O)OCc2c1cc1n(c2=O)Cc2cc3c(N)cccc3nc2-1 | 1.2 | -0.9 | 31.8* | -2.5 | -4.7
CCOc1ccc(NC(=O)CCC(=O)NNC(=O)Nc2ccc(Cl)cc2)cc1 | 0.2 | 4.0 | 0.9 | -0.4 | 11.8*
C/C(=N\Nc1nc(-c2ccccc2O)nc2ccccc12)c1ccccc1 | 5.3 | . | 3.3 | 3.3 | 13.4*

Source: PubChem BioAssay (several laboratories)
